In brackets after ≈: the same amount, converted by molar mass.
How the values were obtained:
Assay type in all cases: functional
[1] = system: Vesicular stomatitis virus; test: Inhibition of Vesicular stomatitis virus induced cytopathicity in BALB/3T3 cells.; details: in Mus musculus
How it was run: (§1)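 Vesicular stomatitis virus was inoculated at 100 CCID50 (100× the dose infecting 50% of cells) in each cell type: human embryonic skin-muscle fibroblasts, LR-strain trisomy-21 fibroblasts, HEp-2, CV-1, BS-C-1, Balb/3T3, RK13, human kidney, HeLa and Vero. CPE was read at 1–2 days in every cell type, once complete in untreated infected controls. The MIC is the concentration giving a 50% reduction in cytopathogenicity.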

[2] = system: Vesicular stomatitis virus; test: Inhibition of Vesicular stomatitis virus induced cytopathicity in BS-C-1 cells.; how it was run: as §1
[3] = system: Vesicular stomatitis virus; test: Inhibition of Vesicular stomatitis virus induced cytopathicity in CV-1 cells.; how it was run: as §1
[4] = system: Vesicular stomatitis virus; test: Inhibition of Vesicular stomatitis virus induced cytopathicity in E6SM cells.; how it was run: as §1
HK = test: Minimum inhibitory concentration which is required to reduce virus-induced cytopathogenicity by 50% against Vesicular stomatitis virus in human kidney,; how it was run: as §1
[5] = system: Vesicular stomatitis virus; test: Inhibition of Vesicular stomatitis virus induced cytopathicity in HEp-2 cells.; how it was run: as §1
Coxsackievirus B4 = test: Inhibition of Coxsackie B4 virus induced cytopathicity in HeLa cells.; details: Enterovirus B
[6] = system: Vesicular stomatitis virus; test: Inhibition of Vesicular stomatitis virus induced cytopathicity in HeLa cells.; how it was run: as §1
HeLa = test: Cytotoxic concentration against HeLa cells.; details: Homo sapiens
How it was run: (§2)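 Uninfected cells were incubated with compound for the same duration as the matching antiviral assay. The minimum cytotoxic concentration is the lowest one causing a microscopically detectable change in normal cell morphology.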

PRK = test: Cytotoxic concentration against PRK cells.; details: Oryctolagus cuniculus; how it was run: as §2
Human alphaherpesvirus 1 = test: Inhibition of HSV-1 induced cytopathicity in PRK cells.
Vaccinia virus = test: Inhibition of Vaccinia virus induced cytopathicity in PRK cells.; details: Orthopoxvirus vaccinia
[7] = system: Vesicular stomatitis virus; test: Inhibition of Vesicular stomatitis virus induced cytopathicity in PRK cells.
Oryctolagus cuniculus [8] = species: Oryctolagus cuniculus; test: Inhibitory effects on DNA, RNA, and Protein synthesis in rabbit kidney cells was evaluated for incorporation of [4,5-3H]leucine; details: read-out: ID50 (the source's name)
Oryctolagus cuniculus [9] = species: Oryctolagus cuniculus; test: Inhibitory effects on DNA, RNA, and Protein synthesis in rabbit kidney cells was evaluated for incorporation of [5-3H]-Urd; details: read-out: ID50 (the source's name)
[10] = system: Vesicular stomatitis virus; test: Inhibition of Vesicular stomatitis virus induced cytopathicity in RK13 cells.; how it was run: as §1
[11] = system: Vesicular stomatitis virus; test: Inhibition of Vesicular stomatitis virus induced cytopathicity in T-21 cells.; how it was run: as §1
Vero = test: Cytotoxic concentration against Vero cells.; details: Chlorocebus sabaeus; how it was run: as §2
Sindbis virus = test: Inhibition of Sindbis virus induced cytopathicity in vero cells.
[12] = system: Vesicular stomatitis virus; test: Inhibition of Vesicular stomatitis virus induced cytopathicity in Vero cells.; how it was run: as §1
Measles morbillivirus = test: Inhibition of Measles virus induced cytopathicity in vero cells.
Human respirovirus 3 = test: Inhibition of parainfluenza virus-3 induced cytopathicity in vero cells.
[13] = system: Mammalian orthoreovirus 1; test: Inhibition of Reo virus-1 induced cytopathicity in vero cells.
Poliovirus 1 = test: Inhibition of polio virus 1 induced cytopathicity in HeLa cells.; details: Enterovirus C
Oryctolagus cuniculus [14] = species: Oryctolagus cuniculus; test: Inhibitory effects on DNA, RNA, and Protein synthesis in rabbit kidney cells was evaluated for incorporation of [methyl-3H]dThd]; details: read-out: ID50 (the source's name)

Structure (SMILES) | MIC [1] [mg/L] | MIC [2] [mg/L] | MIC [3] [mg/L] | MIC [4] [mg/L] | MIC (HK) [mg/L] | MIC [5] [mg/L] | MIC (Coxsackievirus B4) [mg/L] | MIC [6] [mg/L] | MCC (HeLa) [µg/mL] | MCC (PRK) [µg/mL] | MIC (Human alphaherpesvirus 1) [mg/L] | MIC (Vaccinia virus) [mg/L] | MIC [7] [mg/L] | MIC [10] [mg/L] | MIC [11] [mg/L] | MCC (Vero) [µg/mL] | MIC (Sindbis virus) [mg/L] | MIC [12] [mg/L] | MIC (Measles morbillivirus) [mg/L] | MIC (Human respirovirus 3) [mg/L] | further results
CC(C)COC(=O)C(O)Cn1cnc2c(N)ncnc21 (stereo unspecified) | 300 (≈ 1070 µM) | 100 (≈ 358 µM) | 200 (≈ 716 µM) | 5 (≈ 17.9 µM) | 20 (≈ 71.6 µM) | 1 (≈ 3.58 µM) | > 400 | 10 (≈ 35.8 µM) | > 400 | > 400 | > 400 | 3 (≈ 10.7 µM) | 1 (≈ 3.58 µM) | 30 (≈ 107 µM) | 1 (≈ 3.58 µM) | > 400 | > 400 | 30 (≈ 107 µM) | 40 (≈ 143 µM) | 20 (≈ 71.6 µM) | IC50 (Oryctolagus cuniculus [8]): > 277 mg/L; IC50 (Oryctolagus cuniculus [9]): 34 mg/L (≈ 122 µM); MIC [13]: 150 mg/L (≈ 537 µM); MIC (Poliovirus 1): > 400 mg/L; IC50 (Oryctolagus cuniculus [14]): 242 mg/L (≈ 866 µM)
Nc1ncnc2c1ncn2CC(O)C(=O)OC1CCCCC1 (stereo unspecified) | 70 (≈ 229 µM) | 40 (≈ 131 µM) | > 200 | 7 (≈ 22.9 µM) | > 200 | 2 (≈ 6.55 µM) | > 100 | 30 (≈ 98.3 µM) | 100 | 100 | 100 (≈ 328 µM) | 3 (≈ 9.83 µM) | 1 (≈ 3.28 µM) | 70 (≈ 229 µM) | 1 (≈ 3.28 µM) | 100 | > 100 | > 100 | 15 (≈ 49.1 µM) | > 40 | MIC [13]: 7 mg/L (≈ 22.9 µM); MIC (Poliovirus 1): > 100 mg/L
CCCCCOC(=O)C(O)Cn1cnc2c(N)ncnc21 (stereo unspecified) | > 200 | 100 (≈ 341 µM) | 300 (≈ 1020 µM) | 3 (≈ 10.2 µM) | 20 (≈ 68.2 µM) | 2 (≈ 6.82 µM) | > 400 | 10 (≈ 34.1 µM) | > 400 | 200 | > 200 | 70 (≈ 239 µM) | 10 (≈ 34.1 µM) | 100 (≈ 341 µM) | 1 (≈ 3.41 µM) | 200 | 200 (≈ 682 µM) | 20 (≈ 68.2 µM) | 70 (≈ 239 µM) | 70 (≈ 239 µM) | IC50 (Oryctolagus cuniculus [8]): 215 mg/L (≈ 733 µM); IC50 (Oryctolagus cuniculus [9]): 21 mg/L (≈ 71.6 µM); MIC [13]: 30 mg/L (≈ 102 µM); MIC (Poliovirus 1): > 400 mg/L; IC50 (Oryctolagus cuniculus [14]): 151 mg/L (≈ 515 µM)
CCCOC(=O)C(O)Cn1cnc2c(N)ncnc21 (stereo unspecified) | > 400 | 300 (≈ 1130 µM) | > 400 | 10 (≈ 37.7 µM) | 200 (≈ 754 µM) | 3 (≈ 11.3 µM) | > 400 | 50 (≈ 188 µM) | > 400 | 100 | > 100 | 3 (≈ 11.3 µM) | 1 (≈ 3.77 µM) | 2 (≈ 7.54 µM) | 7 (≈ 26.4 µM) | > 400 | > 200 | 150 (≈ 565 µM) | 100 (≈ 377 µM) | 100 (≈ 377 µM) | IC50 (Oryctolagus cuniculus [8]): > 400 mg/L; IC50 (Oryctolagus cuniculus [9]): 168 mg/L (≈ 633 µM); MIC [13]: 200 mg/L (≈ 754 µM); MIC (Poliovirus 1): > 400 mg/L; IC50 (Oryctolagus cuniculus [14]): > 276 mg/L
CCOC(=O)C(O)Cn1cnc2c(N)ncnc21 (stereo unspecified) | > 400 | > 400 | > 400 | 7 (≈ 27.9 µM) | 200 (≈ 796 µM) | 7 (≈ 27.9 µM) | > 400 | 4 (≈ 15.9 µM) | > 400 | > 400 | > 400 | 3 (≈ 11.9 µM) | 1 (≈ 3.98 µM) | 2 (≈ 7.96 µM) | 1 (≈ 3.98 µM) | > 400 | > 400 | 400 (≈ 1590 µM) | 20 (≈ 79.6 µM) | 20 (≈ 79.6 µM) | MIC [13]: 40 mg/L (≈ 159 µM); MIC (Poliovirus 1): > 400 mg/L
COCCOC(=O)C(O)Cn1cnc2c(N)ncnc21 (stereo unspecified) | > 400 | > 400 | > 400 | 7 (≈ 24.9 µM) | > 400 | 7 (≈ 24.9 µM) | > 400 | 20 (≈ 71.1 µM) | > 400 | > 400 | > 400 | 30 (≈ 107 µM) | 7 (≈ 24.9 µM) | 70 (≈ 249 µM) | 15 (≈ 53.3 µM) | > 400 | > 400 | 300 (≈ 1070 µM) | 400 (≈ 1420 µM) | 300 (≈ 1070 µM) | MIC [13]: 70 mg/L (≈ 249 µM); MIC (Poliovirus 1): > 400 mg/L
CCCCOC(=O)C(O)Cn1cnc2c(N)ncnc21 (stereo unspecified) | 200 (≈ 716 µM) | 150 (≈ 537 µM) | 300 (≈ 1070 µM) | 7 (≈ 25.1 µM) | 50 (≈ 179 µM) | 2 (≈ 7.16 µM) | > 400 | 15 (≈ 53.7 µM) | 400 | 200 | > 200 | 3 (≈ 10.7 µM) | 3 (≈ 10.7 µM) | 100 (≈ 358 µM) | 2 (≈ 7.16 µM) | 200 | 150 (≈ 537 µM) | 30 (≈ 107 µM) | 25 (≈ 89.5 µM) | 70 (≈ 251 µM) | IC50 (Oryctolagus cuniculus [8]): > 381 mg/L; IC50 (Oryctolagus cuniculus [9]): 102 mg/L (≈ 365 µM); MIC [13]: 150 mg/L (≈ 537 µM); MIC (Poliovirus 1): > 400 mg/L; IC50 (Oryctolagus cuniculus [14]): > 253 mg/L
